Converted amounts (≈) assume the structure as drawn.
Legend:
Format in all cases: functional
[1] = system: Aspergillus flavus; test: Antifungal activity against Aspergillus flavus KCCM 11899 after 2 days by two fold broth dilution method; conditions: KCCM 11899, 48 h
Method in brief: (§1)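 Twofold broth dilution in modified Sabouraud dextrose broth, inoculum about 1 × 10⁵ cells/mL. Compounds were tested at final concentrations of […]. Plates were incubated at 37 °C and the MIC was read after 2 days. Fluconazole and 5-fluorocytosine served as reference agents.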

[2] = system: Aspergillus niger; test: Antifungal activity against Aspergillus niger KCTC 1231 after 2 days by two fold broth dilution method; conditions: KCTC 1231, 48 h; method in brief: as §1
[3] = system: Cryptococcus neoformans; test: Antifungal activity against Cryptococcus neoformans KCCM 50564 after 1 day by two fold broth dilution method; conditions: KCCM 50564, 24 h
Method in brief: (§2)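 Yeasts were tested by twofold broth dilution in modified Sabouraud dextrose broth with about 1 × 10⁵ cells/mL inoculum. Final compound concentrations ran from […]. Incubation was at 37 °C with the MIC read after 1 day. Fluconazole and 5-fluorocytosine were the standard comparators.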

[4] = system: Candida albicans; test: Antifungal activity against Candida albicans Berkout KCCM 50235 after 1 day by two fold broth dilution method; conditions: Berkout KCCM 50235, 24 h; method in brief: as §2
[5] = system: Candida tropicalis; test: Antifungal activity against Candida tropicalis Berkout KCCM 50662 after 1 day by two fold broth dilution method; conditions: Berkout KCCM 50662, 24 h; method in brief: as §2
[6] = system: Pichia kudriavzevii; test: Antifungal activity against Candida krusei Berkout KCCM 11655 after 1 day by two fold broth dilution method; conditions: Berkout KCCM 11655, 24 h; method in brief: as §2

| SMILES | MIC [1] | MIC [2] | MIC [3] | MIC [4] | MIC [5] | MIC [6] |
| --- | --- | --- | --- | --- | --- | --- |
| COC(=O)c1c(C)nc(C)c2c1C(=O)C=C(Nc1ccc(C)cc1)C2=O | 25 µg/mL (≈ 71.4 µM) | 25 µg/mL (≈ 71.4 µM) | 12.5 µg/mL (≈ 35.7 µM) | 25 µg/mL (≈ 71.4 µM) | 25 µg/mL (≈ 71.4 µM) | 25 µg/mL (≈ 71.4 µM) |
| CC(=O)c1cc(O)ccc1O | 100 µg/mL (≈ 657 µM) | > 100 µg/mL | 50 µg/mL (≈ 329 µM) | 50 µg/mL (≈ 329 µM) | 50 µg/mL (≈ 329 µM) | 100 µg/mL (≈ 657 µM) |
| COC(=O)c1c(C)nc(C)c2c1C(=O)C(Cl)=C(Nc1ccc(Br)cc1)C2=O | 6.3 µg/mL (≈ 14 µM) | 1.6 µg/mL (≈ 3.56 µM) | 3.2 µg/mL (≈ 7.12 µM) | 1.6 µg/mL (≈ 3.56 µM) | 12.5 µg/mL (≈ 27.8 µM) | 6.3 µg/mL (≈ 14 µM) |
| Nc1nc(=O)[nH]cc1F [FLUCYTOSINE] | 6.3 µg/mL (≈ 48.8 µM) | 6.3 µg/mL (≈ 48.8 µM) | 12.5 µg/mL (≈ 96.8 µM) | 3.2 µg/mL (≈ 24.8 µM) | 3.2 µg/mL (≈ 24.8 µM) | 6.3 µg/mL (≈ 48.8 µM) |
| COC(=O)c1c(C)nc(C)c2c1C(=O)C=C(Nc1ccc(Br)cc1)C2=O | 12.5 µg/mL (≈ 30.1 µM) | 6.3 µg/mL (≈ 15.2 µM) | 12.5 µg/mL (≈ 30.1 µM) | 12.5 µg/mL (≈ 30.1 µM) | 12.5 µg/mL (≈ 30.1 µM) | 12.5 µg/mL (≈ 30.1 µM) |

Second part, the molecule after the results:

| MIC [1] | MIC [2] | MIC [3] | MIC [4] | MIC [5] | MIC [6] | SMILES |
| --- | --- | --- | --- | --- | --- | --- |
| 25 µg/mL (≈ 50.3 µM) | 1.6 µg/mL (≈ 3.22 µM) | 3.2 µg/mL (≈ 6.44 µM) | 6.3 µg/mL (≈ 12.7 µM) | 6.3 µg/mL (≈ 12.7 µM) | 12.5 µg/mL (≈ 25.2 µM) | COC(=O)c1c(C)nc(C)c2c1C(=O)C(Cl)=C(Nc1ccc(I)cc1)C2=O |
| 1.6 µg/mL (≈ 3.95 µM) | 3.2 µg/mL (≈ 7.9 µM) | 12.5 µg/mL (≈ 30.8 µM) | 1.6 µg/mL (≈ 3.95 µM) | 6.3 µg/mL (≈ 15.5 µM) | 12.5 µg/mL (≈ 30.8 µM) | COC(=O)c1c(C)nc(C)c2c1C(=O)C(Cl)=C(Nc1ccc(Cl)cc1)C2=O |
| 25 µg/mL (≈ 65 µM) | 1.6 µg/mL (≈ 4.16 µM) | 6.3 µg/mL (≈ 16.4 µM) | 1.6 µg/mL (≈ 4.16 µM) | 0.8 µg/mL (≈ 2.08 µM) | 3.2 µg/mL (≈ 8.32 µM) | COC(=O)c1c(C)nc(C)c2c1C(=O)C(Cl)=C(Nc1ccc(C)cc1)C2=O |
| 25 µg/mL (≈ 58.2 µM) | 6.3 µg/mL (≈ 14.7 µM) | 6.3 µg/mL (≈ 14.7 µM) | 6.3 µg/mL (≈ 14.7 µM) | 1.6 µg/mL (≈ 3.73 µM) | 6.3 µg/mL (≈ 14.7 µM) | COC(=O)c1c(C)nc(C)c2c1C(=O)C(Br)=C(Nc1ccc(C)cc1)C2=O |
| 6.3 µg/mL (≈ 16.5 µM) | 6.3 µg/mL (≈ 16.5 µM) | 6.3 µg/mL (≈ 16.5 µM) | 25 µg/mL (≈ 65.5 µM) | 12.5 µg/mL (≈ 32.8 µM) | 12.5 µg/mL (≈ 32.8 µM) | COC(=O)c1c(C)nc(C)c2c1C(=O)C=C(Sc1ccc(C)c(C)c1)C2=O |
| 6.3 µg/mL (≈ 17.1 µM) | 6.3 µg/mL (≈ 17.1 µM) | 3.2 µg/mL (≈ 8.66 µM) | 25 µg/mL (≈ 67.7 µM) | 25 µg/mL (≈ 67.7 µM) | 6.3 µg/mL (≈ 17.1 µM) | COC(=O)c1c(C)nc(C)c2c1C(=O)C=C(Sc1ccc(O)cc1)C2=O |
| 6.3 µg/mL (≈ 16.2 µM) | 1.6 µg/mL (≈ 4.12 µM) | 6.3 µg/mL (≈ 16.2 µM) | 1.6 µg/mL (≈ 4.12 µM) | 1.6 µg/mL (≈ 4.12 µM) | 6.3 µg/mL (≈ 16.2 µM) | COC(=O)c1c(C)nc(C)c2c1C(=O)C(Cl)=C(Nc1ccc(F)cc1)C2=O |

Source: ChEMBL document CHEMBL2346510, “Synthesis and antifungal evaluation of 7-arylamino-5,8-dioxo-5,8-dihydroisoquinoline-4-carboxylates” (2013)
